Experimental data published in ChEMBL document CHEMBL4613262, “Revisiting Aldehyde Oxidase Mediated Metabolism in Drug-like Molecules: An Improved Computational Model” (J Med Chem, 2020).

Columns and labels:
[1] = molecular target: T1, Aldehyde oxidase (Homo sapiens, UniProt Q06278); assay: Substrate activity at aldehyde oxidase in human liver cytosol assessed as mono-oxide metabolite formation at 10 uM measured after 3 hrs in presence of AOX inhibitor raloxifene by UPLC/Q-TOF MS analysis; type: ADME, subcellular
T1 sequence (Q06278 whole entry): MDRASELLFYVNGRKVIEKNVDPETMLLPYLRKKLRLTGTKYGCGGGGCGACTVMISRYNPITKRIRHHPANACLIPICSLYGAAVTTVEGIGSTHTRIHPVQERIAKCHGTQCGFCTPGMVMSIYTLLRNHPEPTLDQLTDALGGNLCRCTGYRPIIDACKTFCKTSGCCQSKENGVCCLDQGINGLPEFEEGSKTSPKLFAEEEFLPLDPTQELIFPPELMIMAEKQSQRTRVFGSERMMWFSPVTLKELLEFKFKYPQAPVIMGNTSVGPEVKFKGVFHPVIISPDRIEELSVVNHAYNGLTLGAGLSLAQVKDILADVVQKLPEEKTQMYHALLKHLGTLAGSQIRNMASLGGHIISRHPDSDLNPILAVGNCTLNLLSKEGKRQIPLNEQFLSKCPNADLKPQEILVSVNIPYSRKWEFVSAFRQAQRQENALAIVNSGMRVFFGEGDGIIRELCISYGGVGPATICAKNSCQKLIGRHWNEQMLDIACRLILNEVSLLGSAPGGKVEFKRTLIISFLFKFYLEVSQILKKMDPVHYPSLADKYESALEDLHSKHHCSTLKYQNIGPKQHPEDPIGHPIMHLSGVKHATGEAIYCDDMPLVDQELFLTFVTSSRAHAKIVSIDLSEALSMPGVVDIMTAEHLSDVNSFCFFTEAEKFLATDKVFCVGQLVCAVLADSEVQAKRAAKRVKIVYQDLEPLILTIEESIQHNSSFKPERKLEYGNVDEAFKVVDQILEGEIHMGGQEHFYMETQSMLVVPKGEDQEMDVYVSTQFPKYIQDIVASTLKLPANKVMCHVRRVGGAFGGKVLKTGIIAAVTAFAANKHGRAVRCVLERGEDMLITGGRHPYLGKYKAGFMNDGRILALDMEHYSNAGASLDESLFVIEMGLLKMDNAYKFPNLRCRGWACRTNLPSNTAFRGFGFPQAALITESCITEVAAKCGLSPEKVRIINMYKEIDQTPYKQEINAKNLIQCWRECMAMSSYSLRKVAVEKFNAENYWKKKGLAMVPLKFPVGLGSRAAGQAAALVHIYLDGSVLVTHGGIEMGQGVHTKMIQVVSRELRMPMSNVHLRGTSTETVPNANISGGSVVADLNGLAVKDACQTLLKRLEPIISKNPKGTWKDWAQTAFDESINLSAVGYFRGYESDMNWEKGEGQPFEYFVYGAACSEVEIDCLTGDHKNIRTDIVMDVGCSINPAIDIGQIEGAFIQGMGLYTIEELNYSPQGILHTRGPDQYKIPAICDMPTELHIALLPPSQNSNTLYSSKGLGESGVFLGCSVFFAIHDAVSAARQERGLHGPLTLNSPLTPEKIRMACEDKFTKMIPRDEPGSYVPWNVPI
Procedure, shortened: (§1)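 Human liver cytosol (2 mg/mL final protein) in 100 mM potassium phosphate pH 7.4 with 2 mM MgCl2, 10 μM test compound, 100 μM inhibitor, DMSO 1.1% final. Pre-incubated 3 min at 37°C, started by adding compound, run 3 h at 37°C, stopped with ice-cold acetonitrile. Supernatant analysed by UPLC/Q-TOF MS (positive ESI) for oxidative metabolite peak area. Inhibition ratio taken against no-inhibitor controls; triplicate.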

[2] = molecular target: T1, Aldehyde oxidase; assay: Substrate activity at aldehyde oxidase in human liver cytosol assessed as mono-oxide metabolite formation at 10 uM measured after 3 hrs in presence of AOX inhibitor hydralazine by UPLC/Q-TOF MS analysis; type: ADME, subcellular; procedure, shortened: as §1

Structure (SMILES): Cl.Cl.Fc1cc(-c2cccc3ncc(-c4cnn(C5CCNCC5)c4)nc23)cc(F)c1CN1CCOCC1
- Drug metabolism [1]: Metabolite_Notdetected
- Drug metabolism [2]: Metabolite_Notdetected

Structure (SMILES): O=C(NCC(=O)N1CCCC1)Nc1ccc2cnccc2c1
- Drug metabolism [1]: Metabolite_Notdetected
- Drug metabolism [2]: Metabolite_Notdetected

Structure (SMILES): O=C(c1cncc(Br)c1)N1CCC(N2CCCC2)CC1
- Drug metabolism [1]: Metabolite_Notdetected
- Drug metabolism [2]: Metabolite_Notdetected

Structure (SMILES): N#C/C(=C\c1ccc(-c2cc(Cl)ccc2Cl)o1)C(=O)Nc1cccc2ncccc12
- Drug metabolism [1]: Metabolite_Notdetected
- Drug metabolism [2]: Metabolite_Notdetected

Structure (SMILES): Cc1cc(Nc2ccc(NC(=O)c3ccc(Nc4ccnc5ccccc45)cc3)cc2)nc(N)n1
- Drug metabolism [1]: Metabolite_Notdetected
- Drug metabolism [2]: Metabolite_Notdetected

Structure (SMILES): Cl.O=C(Nc1ccccc1-c1cn2c(CN3CCNCC3)csc2n1)c1cnc2ccccc2n1
- Drug metabolism [1]: Metabolite_Notdetected
- Drug metabolism [2]: Metabolite_Notdetected
